# Experiments:
# [1] = Abcg2 knockout animals (so in the source); cited from earlier work
# [2] = Lapatinib brain and plasma exposure in wild-type FVB mice; format: in vivo, mouse
# [3] = Lapatinib brain and plasma exposure in Mdr1a/Mdr1b; format: in vivo, mouse; conditions: for lapatinib brain AUC through 8 h: Mdr1a/Mdr1b (-/-) mice; for AUC: male, FVB, mouse, brain, oral
# [4] = Botryllamide G plasma pharmacokinetics in wild-type mice; format: in vivo; conditions: male, FVB, mouse, iv, 13.4 mg/kg
# In short: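 Destructive sampling (n = 3 per timepoint) ran 0.25–24 h into heparinized plasma. Phospholipid-removal/methanol precipitation, then isocratic C18 LC-MS/MS (20–50,000 ng/mL). AUClast used Bailer's method. t1/2 = ln2/terminal kEL, from concentrations above LLOQ.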
# ABCB1 = conditions: read-out: IC50 ABCB1 inhibition; in vitro; cited from earlier work
# [5] = Aqueous solubility in intravenous formulation; format: physicochemical; conditions: limited the dose to 13.4 mg/kg
SMILES,increase in lapatinib brain concentrations [1],"Kp ([2]; male, FVB, mouse, brain and plasma, oral, 90 mg/kg)","AUC ([2]; male, FVB, mouse, plasma, oral, 90 mg/kg)","lapatinib brain exposure through 1 h (AUC0-1 h) ([2]; wild-type mice, doublet (lapatinib + botryllamide G))","lapatinib brain exposure AUC through 24 h ([2]; wild-type mice, lapatinib + botryllamide G + tariquidar 4 mg/kg i.v. (triplet))","lapatinib plasma AUC ([2]; wild-type mice, lapatinib + botryllamide G, 24 h)","lapatinib brain AUC through 24 h ([2]; wild-type mice, lapatinib alone (abstract))","lapatinib brain exposure through 1 h (AUC0-1 h) ([2]; wild-type mice, singlet (lapatinib alone))","lapatinib brain exposure through 1 h (AUC0-1 h) ([2]; wild-type mice, singlet (lapatinib alone), listed as Lapatinib)","lapatinib brain exposure through 1 h (AUC0-1 h) ([2]; wild-type mice, triplet (lapatinib + botryllamide G + tariquidar))","lapatinib brain exposure through 1 h (AUC0-1 h) ([2]; wild-type mice, triplet (lapatinib + botryllamide G + tariquidar), listed as Lapatinib)",lapatinib brain AUC through 8 h ([3]; lapatinib + botryllamide G),lapatinib brain AUC through 8 h ([3]; lapatinib alone),AUC [3],AUC ([3]; 90 mg/kg),AUC [4],Cmax [4],half-life [4],IC50 (ABCB1),aqueous solubility [5]
"CS(=O)(=O)CCNCc1ccc(-c2ccc3ncnc(Nc4ccc(OCc5cccc(F)c5)c(Cl)c4)c3c2)o1 [lapatinib, N-{3-chloro-4-[(3-fluorobenzyl)oxy]phenyl}-6-[5-({[2-(methylsulfonyl)ethyl]amino}methyl)-2-furyl]-4-quinazolinamine]",approximately 40 fold,0.067,66400 ng·h/mL,48.3 ± 14.9 pg·h/mg,2878 pg·h/mg,"71,576 h*pg/mg",4461 ng·h/mL,120 ± 39.9 pg·h/mg,120 pg·h/mg,298 ± 44.6 pg·h/mg,298 pg·h/mg,4007 pg·h/mg,2058 pg·h/mg,4010 ng·h/mL,2060 ng·h/mL,,,,,
CO/C(=C\c1ccc(O)cc1)C(=O)N/C=C/c1cc(Br)c(O)c(Br)c1 [botryllamide G],,,,,,,,,,,,,,,,2090 ng·h/mL,4110 ng/mL,4.6 h,> 50 µM,poor
